Data taken from ChEMBL document CHEMBL4385618, “Exploring small molecules with pan-genotypic inhibitory activities against hepatitis C virus NS3/4A serine protease” (Bioorg Med Chem Lett, 2019).
Calls of active or inactive are those of the source. No cut-off for these calls is given here.

Experiments:
[1] = (§1) Inhibition of recombinant wild type full length His-tagged HCV genotype 1b NS3 (1027 to 1657 residues)/4A (1658 to 1711 residues) protease expressed in Escherichia coli rosetta (DE3) cells using Ac-DE-Dap(QXL520)-EE-Abu-Psi-[COO]AS-C(5-FAMsp)-NH2 as substrate preincubated up to 10 mins followed by substrate addition and measured for 10 mins by fluorescence-based microplate reader analysis; design: species or system Hepatitis C virus subtype 1b
Summary of the method: (§2)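 IC50 came from the fluorescence-based enzymatic assay by fitting the inhibition curve to the three-parameter Hill equation.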

[2] = Binding affinity to recombinant full length His-tagged HCV genotype 1b NS3 (1027 to 1657 residues)/4A (1658 to 1711 residues) protease expressed in Escherichia coli rosetta (DE3) cells assessed as dissociation constant by SPR analysis; design: species or system Hepatitis C virus subtype 1b
[3] = tested on: Hepatitis C virus serine protease, NS3/NS4A (Hepatitis C virus), D2K2A8+A3EZI9 [R155K]; experiment: as §1, with “recombinant” for “recombinant wild type”, “NS3/4A” for “NS3”, “1657” for “1657 residues)/4A (1658 to 1711”, “protease R155K (NS3) mutant” for “protease”; conditions: Hepatitis C virus subtype 1b
Summary of the method: (§3)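 IC50 values come from a fluorescence-based enzymatic assay, with dose-response curves fitted to a three-parameter Hill equation. The mutants were genotype 1b NS3/4A.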

[4] = tested on: Hepatitis C virus genotype 4; experiment: Inhibition of recombinant HCV genotype 4 NS3/4A protease using Ac-DE-Dap(QXL520)-EE-Abu-Psi-[COO]AS-C(5-FAMsp)-NH2 as substrate preincubated up to 10 mins followed by substrate addition and measured for 10 mins by fluorescence-based microplate reader analysis; summary of the method: as §2
[5] = (§4) Inhibition of recombinant HCV genotype 3a NS3/4A protease using Ac-DE-Dap(QXL520)-EE-Abu-Psi-[COO]AS-C(5-FAMsp)-NH2 as substrate preincubated up to 10 mins followed by substrate addition and measured for 10 mins by fluorescence-based microplate reader analysis; design: species or system Hepatitis C virus subtype 3a; summary of the method: as §2
[6] = tested on: Hepatitis C virus subtype 2a; experiment: Inhibition of recombinant HCV genotype 2a NS3/4A protease using Ac-DE-Dap(QXL520)-EE-Abu-Psi-[COO]AS-C(5-FAMsp)-NH2 as substrate preincubated up to 10 mins followed by substrate addition and measured for 10 mins by fluorescence-based microplate reader analysis; summary of the method: as §2
[7] = tested on: Hepatitis C virus subtype 1a; experiment: Inhibition of recombinant HCV genotype 1a NS3/4A protease using Ac-DE-Dap(QXL520)-EE-Abu-Psi-[COO]AS-C(5-FAMsp)-NH2 as substrate preincubated up to 10 mins followed by substrate addition and measured for 10 mins by fluorescence-based microplate reader analysis; summary of the method: as §2
[8] = tested on: Hepatitis C virus subtype 3a; experiment: as §4; summary of the method: as §2
[9] = tested on: Hepatitis C virus serine protease, NS3/NS4A (Hepatitis C virus), D2K2A8+A3EZI9 [A156S]; experiment: as §1, with “recombinant” for “recombinant wild type”, “NS3/4A” for “NS3”, “1657” for “1657 residues)/4A (1658 to 1711”, “protease A156S (NS3) mutant” for “protease”; conditions: Hepatitis C virus subtype 1b; summary of the method: as §3
[10] = tested on: Hepatitis C virus serine protease, NS3/NS4A (Hepatitis C virus), D2K2A8+A3EZI9 [V36M]; experiment: as §1, with “recombinant” for “recombinant wild type”, “NS3/4A” for “NS3”, “1657” for “1657 residues)/4A (1658 to 1711”, “protease V36M (NS3) mutant” for “protease”; conditions: Hepatitis C virus subtype 1b; summary of the method: as §3

IC50 [1] [µM] | Compound | inhibition [3] | inhibition [4] | IC50 [5] [µM] | inhibition [6] | inhibition [7] | further results
10 to 100 | CSc1cccc2sc(NC(=O)c3ccccc3NS(=O)(=O)c3ccc(C)cc3)nc12 | – | – | – | – | – | Kd [2]: > 200 µM
5 to 10 | Cc1c(Cl)cccc1NC(=O)Cc1csc(NS(=O)(=O)c2ccccc2)n1 | – | – | – | – | – | –
– | Cc1cc(NC(=O)Cc2csc(NS(=O)(=O)c3ccccc3)n2)ccc1Br | – | – | – | – | – | inhibition [8]: inactive
10 to 100 | Cc1ccc(S(=O)(=O)Nc2ccccc2C(=O)Nc2nc3c(Br)cccc3s2)cc1 | – | – | – | – | – | Kd [2]: > 200 µM
5 to 10 | Cc1ccc(S(=O)(=O)Nc2ccccc2C(=O)Nc2nc3c(ccc4ccccc43)s2)cc1 | – | – | – | – | – | –
2 to 5 | Cc1ccc(S(=O)(=O)Nc2ccccc2C(=O)Nc2nc3ccc4sc(C)nc4c3s2)cc1 | – | – | – | – | – | –
5 to 10 | CSc1cccc(NC(=O)Cc2csc(NS(=O)(=O)c3ccccc3)n2)c1 | – | – | – | – | – | –
2 to 5 | Cc1ccc(S(=O)(=O)Nc2ccccc2C(=O)Nc2nc3ccc4ccccc4c3s2)cc1 | – | – | – | – | – | –
2 to 5 | Cc1ccc(S(=O)(=O)Nc2ccccc2C(=O)Nc2nc3c(C)cc(C)cc3s2)cc1 | – | – | – | – | – | –

Compound | IC50 [1] [µM] | inhibition [3] | inhibition [4] | IC50 [5] [µM] | inhibition [6] | inhibition [7] | further results
Cc1ccc(S(=O)(=O)Nc2ccccc2C(=O)Nc2nc3c(C)ccc(Cl)c3s2)cc1 | 5 to 10 | inactive | Active | 14 to 33 | Active | Active | –
Cc1ccc(S(=O)(=O)Nc2ccccc2C(=O)Nc2nc3c(cc4c5c(cccc53)CC4)s2)cc1 | 2 to 5 | inactive | Active | 14 to 33 | Active | Active | –
Cc1ccc(S(=O)(=O)Nc2ccccc2C(=O)Nc2nc3c(Cl)ccc(Cl)c3s2)cc1 | 1.6 | Active | Active | 14 to 33 | Active | Active | inhibition [9]: Active; inhibition [10]: Active
Cc1ccc(S(=O)(=O)Nc2ccccc2C(=O)Nc2nc(-c3cc(Cl)ccc3Cl)cs2)cc1 | < 2 | inactive | Active | 14 to 33 | Active | Active | –
